How the values were obtained:
[1] = test system: HepG2; assay: Cytotoxic activity against human HepG2 cells assessed as cell growth inhibition after 48 hrs by MTT assay; assay type: functional, cell-based; settings: HepG2, 48 h
Procedure, shortened: (§1)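 Log-phase cells (1.25-2.5×10^4/100 µl; RPMI 1640, HepG2 in high-glucose DMEM, 10% FBS) given compound in DMSO (final <0.1%), 0-50 µM, 48 h, 37 °C, 5% CO2. MTT 4 h, DMSO solubilization, OD 540 nm minus background; viability relative to untreated; IC50 by graphical extrapolation, ≥3 experiments in duplicate.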

[2] = test system: PBMC; assay: Cytotoxic activity against human PBMC cells assessed as cell growth inhibition after 48 hrs by MTT assay; assay type: cell-based; procedure, shortened: as §1
[3] = test system: Jurkat; assay: Cytotoxic activity against human Jurkat cells assessed as cell growth inhibition after 48 hrs by MTT assay; assay type: functional, cell-based; procedure, shortened: as §1
[4] = test system: HT-29; assay: Cytotoxic activity against human HT-29 cells assessed as cell growth inhibition after 48 hrs by MTT assay; assay type: functional, cell-based; settings: HT-29, 48 h; procedure, shortened: as §1
[5] = test system: U-937; assay: Cytotoxic activity against human U937 cells assessed as cell growth inhibition after 48 hrs by MTT assay; assay type: functional, cell-based; settings: U-937, 48 h; procedure, shortened: as §1
[6] = test system: MCF7; assay: Cytotoxic activity against human MCF7 cells assessed as cell growth inhibition after 48 hrs by MTT assay; assay type: functional, cell-based; settings: MCF7, 48 h; procedure, shortened: as §1

| Structure (SMILES) | IC50 [1] [µM] | IC50 [2] [µM] | IC50 [3] [µM] | IC50 [4] [µM] | IC50 [5] [µM] | IC50 [6] [µM] |
| --- | --- | --- | --- | --- | --- | --- |
| C=C(C)[C@@H]1CC[C@]2(C(=O)O)CC[C@]3(C)[C@H](CC[C@@H]4[C@@]5(C)CC[C@H](OC(=O)Cn6ccnn6)C(C)(C)[C@@H]5CC[C@]43C)[C@@H]12 | > 50 | > 50 | > 50 | > 50 | > 50 | > 50 |
| C=C(C)[C@@H]1CC[C@]2(C(=O)O)CC[C@]3(C)[C@H](CC[C@@H]4[C@@]5(C)CC[C@H](OC(=O)Cn6cc(-c7ccccc7)nn6)C(C)(C)[C@@H]5CC[C@]43C)[C@@H]12 | > 50 | > 50 | > 50 | > 50 | > 50 | > 50 |
| C=C(C)[C@@H]1CC[C@]2(C(=O)O)CC[C@]3(C)[C@H](CC[C@@H]4[C@@]5(C)CC[C@H](OC(=O)Cn6cc(-c7ccc([N+](=O)[O-])cc7)nn6)C(C)(C)[C@@H]5CC[C@]43C)[C@@H]12 | 42.7 | > 50 | 44.8 | > 50 | > 50 | 45.7 |
| C=C(C)[C@@H]1CC[C@]2(C(=O)O)CC[C@]3(C)[C@H](CC[C@@H]4[C@@]5(C)CC[C@H](OC(=O)Cn6cc(-c7c[nH]c(=O)[nH]c7=O)nn6)C(C)(C)[C@@H]5CC[C@]43C)[C@@H]12 | > 50 | – | > 50 | > 50 | > 50 | > 50 |
| C=C(C)[C@@H]1CC[C@]2(C(=O)O)CC[C@]3(C)[C@H](CC[C@@H]4[C@@]5(C)CC[C@H](OC(=O)Cn6cc(-c7ccc(C(=O)OC)cc7)nn6)C(C)(C)[C@@H]5CC[C@]43C)[C@@H]12 | > 50 | – | > 50 | > 50 | > 50 | > 50 |
| C=C(C)[C@@H]1CC[C@]2(C(=O)O)CC[C@]3(C)[C@H](CC[C@@H]4[C@@]5(C)CC[C@H](OC(=O)Cn6cc(CO[C@@H]7[C@H]8OC(C)(C)O[C@H]8O[C@@H]7[C@H]7COC(C)(C)O7)nn6)C(C)(C)[C@@H]5CC[C@]43C)[C@@H]12 | > 50 | – | > 50 | > 50 | > 50 | > 50 |
